Assay results taken from ChEMBL document CHEMBL3352023, “C-terminal residue optimization and fragment merging: discovery of a potent Peptide-hybrid inhibitor of dengue protease” (ACS Med Chem Lett, 2014).
pIC50, pKi: −log10 of the molar value. Activity calls are given as the source filed them. The rule behind the calls is not given here. Square brackets hold non-standard residues; d marks the D form. Peptide text beside a SMILES is read from it. * marks the point of attachment. ξ: configuration not given here. Phe(4-NO2) = N[C@@H](Cc1ccc([N+](=O)[O-])cc1)C(=O)O; Phe(4-CN) = N#Cc1ccc(C[C@H](N)C(=O)O)cc1; 2Pal = N[C@@H](Cc1ccccn1)C(=O)O; 3Pal = N[C@@H](Cc1cccnc1)C(=O)O; Cha = N[C@@H](CC1CCCCC1)C(=O)O; Phg = N[C@H](C(=O)O)c1ccccc1; Tle = CC(C)(C)[C@H](N)C(=O)O; ξTic = O=C(O)C1Cc2ccccc2CN1; ξChg = NC(C(=O)O)C1CCCCC1; 3Abz = Nc1cccc(C(=O)O)c1; 4Abz = Nc1ccc(C(=O)O)cc1; Nva = CCC[C@H](N)C(=O)O; 2Abz = Nc1ccccc1C(=O)O; ξPip = O=C(O)C1CCCCN1; ξPra = C#CCC(N)C(=O)O; Aib = CC(C)(N)C(=O)O; Bz = O=C(c1ccccc1)*; βAla = NCCC(=O)O

Legend:
[1] = target: Genome polyprotein (dengue virus type 2) (UniProt P12823); test: Inhibition of Dengue virus serotype 2 NS2B-NS3 protease at 50 uM by homogeneous fluorimetric assay
[2] = target: Genome polyprotein (dengue virus type 2, UniProt P12823); test: Inhibition of Dengue virus serotype 2 NS2B-NS3 protease by homogeneous fluorimetric assay
[3] = target: Genome polyprotein (West Nile virus) (UniProt P06935); test: Inhibition of West Nile virus […] NS2B-NS3 protease at 50 uM by homogeneous fluorimetric assay
Outline: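 WNV NS2B-NS3 protease percent inhibition, homogeneous fluorimetric assay: enzyme 150 nM, inhibitor 50 μM, substrate 50 μM (Km = 212 μM); triplicate, SD below 10%.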

[4] = target: Prothrombin (Homo sapiens) (UniProt P00734); test: Inhibition of thrombin (unknown origin) at 25 uM by homogeneous fluorimetric assay
[5] = target: Genome polyprotein (West Nile virus, UniProt P06935); test: Inhibition of West Nile virus […] NS2B-NS3 protease by homogeneous fluorimetric assay
Genome polyprotein (West Nile virus, UniProt P06935), sequence (P06935 1371-1501 limits assumed): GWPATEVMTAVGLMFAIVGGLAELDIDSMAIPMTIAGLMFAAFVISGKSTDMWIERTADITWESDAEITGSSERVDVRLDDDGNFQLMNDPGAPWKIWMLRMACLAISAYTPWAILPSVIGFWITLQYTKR
Genome polyprotein (West Nile virus, UniProt P06935), sequence (P06935 1502-2120 limits assumed): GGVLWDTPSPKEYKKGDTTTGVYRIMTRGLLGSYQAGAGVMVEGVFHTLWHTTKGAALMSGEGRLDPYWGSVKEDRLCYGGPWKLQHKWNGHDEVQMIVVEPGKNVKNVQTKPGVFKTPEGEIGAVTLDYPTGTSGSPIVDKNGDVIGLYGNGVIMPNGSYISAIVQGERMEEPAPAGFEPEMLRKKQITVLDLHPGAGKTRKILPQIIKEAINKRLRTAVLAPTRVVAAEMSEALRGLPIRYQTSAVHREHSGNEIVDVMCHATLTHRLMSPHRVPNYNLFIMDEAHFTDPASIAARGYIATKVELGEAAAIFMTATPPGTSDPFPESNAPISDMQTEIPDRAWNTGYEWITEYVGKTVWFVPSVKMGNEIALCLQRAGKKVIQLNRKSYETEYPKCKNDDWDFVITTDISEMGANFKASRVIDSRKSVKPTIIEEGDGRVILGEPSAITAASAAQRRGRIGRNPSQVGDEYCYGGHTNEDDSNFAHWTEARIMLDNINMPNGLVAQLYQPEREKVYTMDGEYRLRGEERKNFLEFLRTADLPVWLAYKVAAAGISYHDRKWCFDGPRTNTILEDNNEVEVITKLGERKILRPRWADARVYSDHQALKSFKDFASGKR

Genome polyprotein (West Nile virus), sequence (P06935 whole entry): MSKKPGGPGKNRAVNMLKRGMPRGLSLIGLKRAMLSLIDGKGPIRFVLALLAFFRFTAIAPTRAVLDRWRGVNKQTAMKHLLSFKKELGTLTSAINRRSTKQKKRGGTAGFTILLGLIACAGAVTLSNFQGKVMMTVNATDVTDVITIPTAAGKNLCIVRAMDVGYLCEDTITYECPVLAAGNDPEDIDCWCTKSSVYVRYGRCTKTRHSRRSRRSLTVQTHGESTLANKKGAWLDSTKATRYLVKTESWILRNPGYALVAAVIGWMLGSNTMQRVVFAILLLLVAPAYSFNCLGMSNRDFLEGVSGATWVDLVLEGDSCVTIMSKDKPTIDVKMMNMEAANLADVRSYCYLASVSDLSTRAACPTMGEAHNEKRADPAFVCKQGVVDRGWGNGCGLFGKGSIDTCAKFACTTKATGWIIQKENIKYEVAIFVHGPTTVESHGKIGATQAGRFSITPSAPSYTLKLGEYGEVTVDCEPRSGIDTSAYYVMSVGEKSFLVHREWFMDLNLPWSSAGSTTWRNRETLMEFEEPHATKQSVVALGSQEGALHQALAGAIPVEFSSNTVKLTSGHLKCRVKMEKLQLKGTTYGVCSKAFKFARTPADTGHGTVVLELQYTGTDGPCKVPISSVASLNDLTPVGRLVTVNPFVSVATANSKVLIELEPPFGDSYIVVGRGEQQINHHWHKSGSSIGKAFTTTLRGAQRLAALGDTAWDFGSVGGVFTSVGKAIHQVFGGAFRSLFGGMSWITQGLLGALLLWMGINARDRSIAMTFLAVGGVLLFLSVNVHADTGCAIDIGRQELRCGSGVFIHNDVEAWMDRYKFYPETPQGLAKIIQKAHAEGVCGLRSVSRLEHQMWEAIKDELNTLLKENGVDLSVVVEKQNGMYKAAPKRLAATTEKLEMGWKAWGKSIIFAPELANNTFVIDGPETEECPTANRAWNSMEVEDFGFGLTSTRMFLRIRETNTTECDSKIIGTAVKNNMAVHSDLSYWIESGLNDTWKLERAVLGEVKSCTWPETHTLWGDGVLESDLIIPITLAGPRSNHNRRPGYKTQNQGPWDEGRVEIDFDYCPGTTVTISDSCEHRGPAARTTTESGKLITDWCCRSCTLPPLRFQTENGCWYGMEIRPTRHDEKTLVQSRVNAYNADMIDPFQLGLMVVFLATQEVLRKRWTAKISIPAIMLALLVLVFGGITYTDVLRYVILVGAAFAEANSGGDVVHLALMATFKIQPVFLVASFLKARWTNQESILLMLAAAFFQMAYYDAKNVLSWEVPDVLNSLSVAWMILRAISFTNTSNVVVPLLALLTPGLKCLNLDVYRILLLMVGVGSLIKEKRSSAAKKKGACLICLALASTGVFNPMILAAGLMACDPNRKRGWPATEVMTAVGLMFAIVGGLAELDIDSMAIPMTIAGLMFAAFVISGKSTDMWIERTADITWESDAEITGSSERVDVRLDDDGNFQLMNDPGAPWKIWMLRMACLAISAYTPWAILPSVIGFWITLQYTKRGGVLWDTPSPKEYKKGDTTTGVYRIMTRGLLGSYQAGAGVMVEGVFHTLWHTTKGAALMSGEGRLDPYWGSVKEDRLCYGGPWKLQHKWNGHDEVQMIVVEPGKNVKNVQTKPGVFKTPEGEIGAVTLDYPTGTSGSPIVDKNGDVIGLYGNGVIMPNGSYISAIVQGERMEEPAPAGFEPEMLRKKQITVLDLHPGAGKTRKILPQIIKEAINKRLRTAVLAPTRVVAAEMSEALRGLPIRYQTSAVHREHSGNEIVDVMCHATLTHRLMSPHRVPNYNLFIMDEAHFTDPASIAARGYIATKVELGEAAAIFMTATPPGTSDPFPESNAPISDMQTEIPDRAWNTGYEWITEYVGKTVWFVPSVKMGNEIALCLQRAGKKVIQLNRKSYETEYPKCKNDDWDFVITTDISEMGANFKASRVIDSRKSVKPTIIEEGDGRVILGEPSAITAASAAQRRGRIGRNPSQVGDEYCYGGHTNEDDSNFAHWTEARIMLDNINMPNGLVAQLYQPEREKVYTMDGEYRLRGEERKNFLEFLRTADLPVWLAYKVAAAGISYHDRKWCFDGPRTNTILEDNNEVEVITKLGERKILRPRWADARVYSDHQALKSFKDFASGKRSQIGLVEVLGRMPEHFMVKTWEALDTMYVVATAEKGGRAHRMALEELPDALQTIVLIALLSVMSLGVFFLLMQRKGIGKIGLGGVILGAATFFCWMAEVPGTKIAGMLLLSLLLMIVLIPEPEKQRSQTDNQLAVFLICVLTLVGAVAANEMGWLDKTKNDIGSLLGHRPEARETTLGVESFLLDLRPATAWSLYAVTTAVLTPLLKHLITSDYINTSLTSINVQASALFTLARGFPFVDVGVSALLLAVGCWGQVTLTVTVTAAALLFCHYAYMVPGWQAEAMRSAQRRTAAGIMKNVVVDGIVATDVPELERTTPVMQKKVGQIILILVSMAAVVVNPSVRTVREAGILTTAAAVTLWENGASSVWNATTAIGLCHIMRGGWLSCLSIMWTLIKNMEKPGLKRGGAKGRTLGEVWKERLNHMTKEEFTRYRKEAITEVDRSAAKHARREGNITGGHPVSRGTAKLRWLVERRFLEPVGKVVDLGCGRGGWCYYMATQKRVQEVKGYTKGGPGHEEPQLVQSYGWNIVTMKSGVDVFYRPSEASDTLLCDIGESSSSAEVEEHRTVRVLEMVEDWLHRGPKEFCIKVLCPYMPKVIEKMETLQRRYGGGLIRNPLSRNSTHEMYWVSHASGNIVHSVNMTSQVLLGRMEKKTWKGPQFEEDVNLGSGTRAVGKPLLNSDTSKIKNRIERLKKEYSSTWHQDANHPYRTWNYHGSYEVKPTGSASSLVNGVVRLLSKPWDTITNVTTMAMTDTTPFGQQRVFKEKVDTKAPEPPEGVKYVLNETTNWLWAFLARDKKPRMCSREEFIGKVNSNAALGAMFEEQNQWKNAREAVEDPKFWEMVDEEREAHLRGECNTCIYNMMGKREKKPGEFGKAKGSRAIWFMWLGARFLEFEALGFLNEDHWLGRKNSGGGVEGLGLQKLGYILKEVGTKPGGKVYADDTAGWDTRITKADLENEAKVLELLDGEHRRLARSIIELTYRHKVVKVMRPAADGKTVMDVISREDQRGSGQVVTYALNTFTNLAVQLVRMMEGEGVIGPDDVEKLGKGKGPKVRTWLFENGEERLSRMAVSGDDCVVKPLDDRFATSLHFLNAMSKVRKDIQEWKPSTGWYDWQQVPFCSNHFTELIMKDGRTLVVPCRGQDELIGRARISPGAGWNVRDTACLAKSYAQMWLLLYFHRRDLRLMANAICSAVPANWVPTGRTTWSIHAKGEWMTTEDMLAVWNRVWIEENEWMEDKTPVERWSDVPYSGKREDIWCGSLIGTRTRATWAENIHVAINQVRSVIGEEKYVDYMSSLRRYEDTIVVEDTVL

SMILES | inhibition [1] | pIC50 [2] | inhibition [3] | inhibition [4] | pIC50 [5] | pKi [5]
N=C(N)NCCC[C@H](NC(=O)c1ccc(/C=C2\SC(=O)N(C3CCCC3)C2=O)cc1)C(=O)N[C@@H](CCCCN)C(=O)N1Cc2ccccc2CC1C(N)=O (stereo partly specified) | 85.7% | 4.98 | 49.4% | 7.6% | – | –
N=C(N)NCCC[C@H](NC(=O)c1ccccc1)C(=O)N[C@@H](CCCCN)C(=O)NCCC(N)=O (Bz-Arg-Lys-[βAla]-NH2) | 32.9% | 3.96 | 19.8% | inactive | – | –
N=C(N)NCCC[C@H](NC(=O)c1ccccc1)C(=O)N[C@@H](CCCCN)C(=O)N[C@@H](CC1CCCCC1)C(N)=O (Bz-Arg-Lys-[Cha]-NH2) | 80% | 5.09 | 19.1% | inactive | – | –
N=C(N)NCCC[C@H](NC(=O)c1ccccc1)C(=O)N[C@@H](CCCCN)C(=O)Nc1ccc(C(N)=O)cc1 (Bz-Arg-Lys-[4Abz]-NH2) | 27.5% | 4.04 | 17.9% | 9.2% | – | –
CCCC[C@@H](NC(=O)[C@H](CCCCN)NC(=O)[C@H](CCCNC(=N)N)NC(=O)c1ccccc1)C(N)=O | 72.7% | 4.85 | 16.1% | 4.9% | – | –
CC(C)C[C@H](NC(=O)[C@H](CCCCN)NC(=O)[C@H](CCCNC(=N)N)NC(=O)c1ccccc1)C(N)=O (Bz-Arg-Lys-Leu-NH2) | 63.2% | 4.64 | 18.4% | 5.9% | – | –
C#CCC(NC(=O)[C@H](CCCCN)NC(=O)[C@H](CCCNC(=N)N)NC(=O)c1ccccc1)C(N)=O (stereo partly drawn) (Bz-Arg-Lys-[ξPra]-NH2) | 72.5% | 4.76 | 14.3% | 5.2% | – | –
N=C(N)NCCC[C@H](NC(=O)c1ccccc1)C(=O)N[C@@H](CCCCN)C(=O)NCC(N)=O (Bz-Arg-Lys-Gly-NH2) | 70.4% | 4.68 | 44.6% | 3.5% | – | –
CC(C)(C)[C@H](NC(=O)[C@H](CCCCN)NC(=O)[C@H](CCCNC(=N)N)NC(=O)c1ccc(/C=C2\SC(=O)N(C3CCCC3)C2=O)cc1)C(N)=O | 60.6% | 4.53 | 28% | 10.2% | – | –
N=C(N)NCCC[C@H](NC(=O)c1ccccc1)C(=O)N[C@@H](CCCCN)C(=O)N[C@@H](Cc1ccccc1)C(N)=O (Bz-Arg-Lys-Phe-NH2) | 80.7% | 4.92 | 18.2% | 7.2% | – | –
N=C(N)NCCC[C@H](NC(=O)c1ccccc1)C(=O)N[C@@H](CCCCN)C(=O)Nc1ccccc1C(N)=O (Bz-Arg-Lys-[2Abz]-NH2) | 62% | 4.80 | 8.7% | 6.4% | – | –
N=C(N)NCCC[C@H](NC(=O)c1ccccc1)C(=O)N[C@@H](CCCCN)C(=O)N[C@@H](Cc1ccc([N+](=O)[O-])cc1)C(N)=O (Bz-Arg-Lys-[Phe(4-NO2)]-NH2) | 66.6% | 4.76 | 21.3% | inactive | – | –
CC(C)[C@H](NC(=O)[C@H](CCCCN)NC(=O)[C@H](CCCNC(=N)N)NC(=O)c1ccccc1)C(N)=O (Bz-Arg-Lys-Val-NH2) | 60% | 4.54 | 18.3% | 4.9% | – | –
N#C/C(=C\c1ccc(C(=O)N[C@@H](CCCNC(=N)N)C(=O)N[C@@H](CCCCN)C(=O)N2Cc3ccccc3CC2C(N)=O)cc1)C(=O)NC1CC1 (stereo partly specified) | 59.2% | 4.60 | 38.3% | inactive | – | –
N=C(N)NCCC[C@H](NC(=O)c1ccccc1)C(=O)N[C@@H](CCCCN)C(=O)N[C@@H](Cc1ccc(O)cc1)C(N)=O (Bz-Arg-Lys-Tyr-NH2) | 82.3% | 5.13 | 12.9% | 7.9% | – | –
N=C(N)NCCC[C@H](NC(=O)c1ccccc1)C(=O)N[C@@H](CCCCN)C(=O)N1CCC[C@H]1C(N)=O (Bz-Arg-Lys-Pro-NH2) | 20% | 3.72 | 3.6% | inactive | – | –
C[C@@H](O)[C@H](NC(=O)[C@H](CCCCN)NC(=O)[C@H](CCCNC(=N)N)NC(=O)c1ccccc1)C(N)=O (Bz-Arg-Lys-Thr-NH2) | 32.1% | 4.01 | 16.5% | inactive | – | –
N=C(N)NCCC[C@H](NC(=O)c1ccccc1)C(=O)N[C@@H](CCCCN)C(=O)N[C@@H](CO)C(N)=O (Bz-Arg-Lys-Ser-NH2) | 57.9% | 4.52 | 21.9% | 6.2% | – | –
C[C@H](NC(=O)[C@H](CCCCN)NC(=O)[C@H](CCCNC(=N)N)NC(=O)c1ccccc1)C(N)=O (Bz-Arg-Lys-Ala-NH2) | 46.6% | 4.45 | 26% | 7.2% | – | –

SMILES | inhibition [1] | pIC50 [2] | inhibition [3] | inhibition [4] | pIC50 [5] | pKi [5]
CCCC[C@H](NC(=O)[C@H](CCCCN)NC(=O)[C@H](CCCNC(=N)N)NC(=O)c1ccccc1)C(N)=O | 68.1% | 4.88 | 7.7% | – | – | –
N=C(N)NCCC[C@H](NC(=O)c1ccccc1)C(=O)N[C@@H](CCCCN)C(=O)N1Cc2ccccc2CC1C(N)=O (stereo partly drawn) (Bz-Arg-Lys-[ξTic]-NH2) | 41.6% | 4.18 | 17.8% | inactive | – | –
CCCC[C@H](NC(=O)[C@H](CCCCN)NC(=O)[C@H](CCCNC(=N)N)NC(=O)c1ccc(/C=C2\SC(=O)N(C3CCCC3)C2=O)cc1)C(N)=O | 98.2% | 5.60 | 51.8% | – | – | –
N=C(N)NCCC[C@H](NC(=O)c1ccccc1)C(=O)N[C@@H](CCCCN)C(=O)N1CCCCC1C(N)=O (stereo partly drawn) (Bz-Arg-Lys-[ξPip]-NH2) | 13.7% | 3.80 | 12.1% | inactive | – | –
CSCC[C@H](NC(=O)[C@H](CCCCN)NC(=O)[C@H](CCCNC(=N)N)NC(=O)c1ccccc1)C(N)=O (Bz-Arg-Lys-Met-NH2) | 45% | 4.32 | 11.8% | 6.2% | – | –
N=C(N)NCCC[C@H](NC(=O)c1ccccc1)C(=O)N[C@@H](CCCCN)C(=O)N[C@@H](Cc1ccccn1)C(N)=O (Bz-Arg-Lys-[2Pal]-NH2) | 53% | 4.35 | 9.8% | inactive | – | –
CCC[C@H](NC(=O)[C@H](CCCCN)NC(=O)[C@H](CCCNC(=N)N)NC(=O)c1ccccc1)C(N)=O (Bz-Arg-Lys-[Nva]-NH2) | 62% | 4.60 | 8.5% | inactive | – | –
CC(C)(C)[C@H](NC(=O)[C@H](CCCCN)NC(=O)[C@H](CCCNC(=N)N)NC(=O)c1ccccc1)C(N)=O (Bz-Arg-Lys-[Tle]-NH2) | 18.8% | 3.86 | 11.7% | inactive | – | –
N=C(N)NCCC[C@H](NC(=O)c1ccccc1)C(=O)N[C@@H](CCCCN)C(=O)NC(C(N)=O)C1CCCCC1 (stereo partly drawn) (Bz-Arg-Lys-[ξChg]-NH2) | 71.7% | 4.76 | 12.1% | inactive | – | –
N#C/C(=C\c1ccc(C(=O)N[C@@H](CCCNC(=N)N)C(=O)N[C@@H](CCCCN)C(=O)NC(C(N)=O)c2ccccc2)cc1)C(=O)NC1CC1 (stereo partly specified) | 98.6% | 5.89 | 90.2% | 5.6% | – | –
N=C(N)NCCC[C@H](NC(=O)c1ccccc1)C(=O)N[C@@H](CCCCN)C(=O)Nc1cccc(C(N)=O)c1 (Bz-Arg-Lys-[3Abz]-NH2) | 27% | 4.02 | 23% | 5.6% | – | –
CC[C@H](C)[C@H](NC(=O)[C@H](CCCCN)NC(=O)[C@H](CCCNC(=N)N)NC(=O)c1ccccc1)C(N)=O (Bz-Arg-Lys-Ile-NH2) | 56.6% | 4.55 | 14.9% | 4.6% | – | –
CC(C)(C)[C@H](NC(=O)[C@H](CCCCN)NC(=O)[C@H](CCCNC(=N)N)NC(=O)c1ccc(/C=C(\C#N)C(=O)NC2CC2)cc1)C(N)=O | 32.5% | 4.24 | 26.7% | 5% | – | –
N=C(N)NCCC[C@H](NC(=O)c1ccccc1)C(=O)N[C@@H](CCCCN)C(=O)N[C@@H](Cc1c[nH]c2ccccc12)C(N)=O (Bz-Arg-Lys-Trp-NH2) | 74.1% | 4.75 | 32.8% | inactive | – | –
N#Cc1ccc(C[C@H](NC(=O)[C@H](CCCCN)NC(=O)[C@H](CCCNC(=N)N)NC(=O)c2ccccc2)C(N)=O)cc1 (Bz-Arg-Lys-[Phe(4-CN)]-NH2) | 71.7% | 4.84 | 15.9% | inactive | – | –
CCCC[C@H](NC(=O)[C@H](CCCCN)NC(=O)[C@H](CCCNC(=N)N)NC(=O)c1ccc(/C=C(\C#N)C(=O)NC2CC2)cc1)C(N)=O | 88.5% | 5.28 | 28% | – | – | –
N=C(N)NCCC[C@H](NC(=O)c1ccccc1)C(=O)N[C@@H](CCCCN)C(=O)N[C@H](C(N)=O)c1ccccc1 (Bz-Arg-Lys-[Phg]-NH2) | 95% | 5.48 | 39.3% | inactive | 4.24 | 4.31
CC(C)(NC(=O)[C@H](CCCCN)NC(=O)[C@H](CCCNC(=N)N)NC(=O)c1ccccc1)C(N)=O (Bz-Arg-Lys-[Aib]-NH2) | 55% | 4.33 | 13.7% | inactive | – | –
N=C(N)NCCC[C@H](NC(=O)c1ccccc1)C(=O)N[C@@H](CCCCN)C(=O)N[C@@H](Cc1cccnc1)C(N)=O (Bz-Arg-Lys-[3Pal]-NH2) | 61.3% | 4.52 | 12.5% | inactive | – | –
